Here are results for 21 molecules from ChEMBL document CHEMBL4382210, “Identification of novel benzothiopyranone compounds against Mycobacterium tuberculosis through scaffold morphing from benzothiazinones” (Eur J Med Chem, 2018).

A word on the MIC90: it is the lowest concentration that inhibits either 90% of growth or 90% of the strains tested, depending on the study. Broadly, the IC50 is the concentration that gives 50% inhibition. As a reminder, the half-life is the time needed for the level to fall by half in the phase considered.

Series [1] concerns Mycobacterium tuberculosis. The series can be described thus: Antimicrobial activity against Mycobacterium tuberculosis H37Rv after 7 days by MABA. Particulars: 168 h. Format: functional. An outline of the steps: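 Strain H37Rv or clinical isolates grown to late log phase in 7H9-ADC-TG, washed, resuspended in PBS, filtered (8 µm) and frozen. On day 7 Tween 80 and alamar blue added, read 16–24 h later (ex 530/em 590). MIC = lowest concentration giving ≥90% fluorescence reduction versus bacterium-only controls.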
(In general: The colour change of resazurin is a common sign of viable cells or microbes.)

For a further series, the system named is Vero. The series can be described thus: Cytotoxicity against African green monkey Vero cells assessed as reduction in cell viability after 48 hrs by MTT assay. Format: cell-based. Particulars: Chlorocebus sabaeus. The gist of the method: (§1)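 Vero or HepG2 cells in RPMI1640 with 10% FBS at 37 °C, 5% CO2, seeded at 4×10^5 cells/mL. Threefold dilutions at 64–0.26 µg/mL final for 48 h. Cells then washed with HBSS, MTT added for 4 h, absorbance read at 492 nm. IC50 taken relative to untreated control.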
In general terms: Tetrazolium dyes change colour on reduction, which living cells bring about.

A short description of series [2]: Metabolic stability in CD-1 mouse liver microsomes assessed as parent compound remaining at 1 uM measured after 30 mins in presence of NADPH by LC-MS/MS analysis. Format: ADME, Microsome. Particulars: read-out: Stability. An outline of the steps: (§2)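 Male CD-1 mouse or pooled human liver microsomes (1 mg/mL protein), compound at 1 µM, 37 °C. Reaction started with 1 mM NADPH and quenched with cold ACN/MeOH containing internal standard. Parent remaining measured by LC-MS/MS; the 30-min value is normalised to time zero.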
On the technique in general: Microsomes from liver hold many membrane-bound enzymes, among them those of drug oxidation.

Series [3] can be described thus: Metabolic stability in human liver microsomes assessed as parent compound remaining at 1 uM measured after 30 mins in presence of NADPH by LC-MS/MS analysis. Format: ADME, Microsome. Particulars: read-out: Stability. An outline of the steps: as §2
Series [4] can be described thus: Inhibition of Mycobacterium tuberculosis DprE1 expressed in Escherichia coli BL21(DE3) by fluorescence based assay. An outline of the steps: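 Buffer: 50 mM Hepes pH 7.5, 100 mM NaCl, 1.5% DMSO, 100 µM Tween-20, 2 µM FAD, 50 µM resazurin. DprE1 (1 µM) with 1 mM FPR at 30 °C across inhibitor concentrations. Resorufin formation followed by fluorescence (ex 530/em 595 nm).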

Series [5] in a line: Intrinsic clearance in CD-1 mouse hepatocytes assessed per million cells at 1 uM incubated up to 120 mins by LC-MS/MS analysis. Particulars: read-out: CLH. It counts as ADME, cell-based, Hepatocyte. An outline of the steps: (§3)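 Pooled male CD-1 mouse or pooled human hepatocytes at 1 million cells/mL final, compound at 1 µM. Incubated at 37 °C in a CO2 incubator with shaking (~100 rpm). Samples taken at 0, 15, 30, 60, 90 and 120 min and quenched with cold ACN/MeOH containing internal standard. Parent compound remaining measured by LC-MS/MS.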

A further series has as its system HepG2. The series can be described thus: Cytotoxicity against human HepG2 cells assessed as reduction in cell viability after 48 hrs by MTT assay. Format: cell-based. Particulars: HepG2, 48 h. An outline of the steps: as §1
Series [6] is described as follows: Half life in CD-1 mouse hepatocytes assessed per million cells at 1 uM incubated up to 120 mins by LC-MS/MS analysis. Format: ADME, cell-based, Hepatocyte. The gist of the method: as §3
The nature of series [7]: Intrinsic clearance in human hepatocytes assessed per million cells at 1 uM incubated up to 120 mins by LC-MS/MS analysis. Format: ADME, cell-based, Hepatocyte. Particulars: read-out: CLH. The gist of the method:
as §3

Series [8] in a line: Half life in human hepatocytes assessed per million cells at 1 uM incubated up to 120 mins by LC-MS/MS analysis. Format: ADME, cell-based, Hepatocyte. An outline of the steps: as §3
Series [9] can be described thus: Selectivity index, ratio of IC50 for human HepG2 cells to MIC=>90 for Mycobacterium tuberculosis H37Rv. It counts as toxicity. Particulars: read-out: Selectivity Index.

SMILES strings stand for the structures. Converted amounts (≈) assume the structure as drawn.

In turn, `O=c1nc(N2CCN(Cc3ccccc3)CC2)oc2c([N+](=O)[O-])cc(C(F)(F)F)cc12` registered an MIC90 in [1] of 3.93 µg/mL (≈ 9.05 µM). Further, in the series with Vero, the IC50 is 33.5 µg/mL (≈ 77.1 µM).
`O=c1nc(N2CCN(c3nccs3)CC2)oc2c([N+](=O)[O-])cc(C(F)(F)F)cc12` had an MIC90 in series [1] of 4 µg/mL (≈ 9.36 µM).
The molecule `COc1ccc(CN(C)c2cc(=O)c3cc(C(F)(F)F)cc([N+](=O)[O-])c3s2)cc1OC` gave an MIC90 in series [1] of less than 0.016 µg/mL. For the same molecule, the concentration for half-maximal inhibition (IC50) in the series with Vero was greater than 64 µg/mL.
The matching figures for `COc1ccc(CNc2nc(=O)c3cc(C(F)(F)F)cc([N+](=O)[O-])c3o2)cc1OC`: 0.226 µg/mL (≈ 0.531 µM) and 29.2 µg/mL (≈ 68.7 µM).
Taken in the same sequence, the figures for `CN(Cc1ccccc1)c1nc(=O)c2cc(C(F)(F)F)cc([N+](=O)[O-])c2o1` were 0.031 µg/mL (≈ 0.0817 µM) and 3.84 µg/mL (≈ 10.1 µM).
For the molecule `O=c1cc(NCc2ccccc2)sc2c([N+](=O)[O-])cc(C(F)(F)F)cc12`, in series [1], the MIC90 is greater than 32 µg/mL. Besides, in the series with Vero, the IC50 is greater than 64 µg/mL.
Molecule `COc1ccc(CN(C)c2nc(=O)c3cc(C(F)(F)F)cc([N+](=O)[O-])c3o2)cc1OC` gave an MIC90 in series [1] of 0.057 µg/mL (≈ 0.13 µM). The 50% inhibitory concentration (IC50) in the series with Vero is 9.46 µg/mL (≈ 21.5 µM).
Molecule `O=c1nc(N2CCN(CC3CCCCC3)CC2)oc2c([N+](=O)[O-])cc(C(F)(F)F)cc12` displayed an MIC90 in series [1] of 0.159 µg/mL (≈ 0.361 µM). In addition, the IC50 with Vero came to 52.1 µg/mL (≈ 118 µM).
As for `CC1CN(c2cc(=O)c3cc(C(F)(F)F)cc([N+](=O)[O-])c3s2)CCN1CC1CCCCC1` (stereo unspecified), the MIC90 in [1] is less than 0.016 µg/mL. The remaining at 0.5 h, 1 µM was 59.9% in [2] and 62.7% in series [3]. The IC50 in the series with Vero was greater than 64 µg/mL.
On to `O=C1CN(c2cc(=O)c3cc(C(F)(F)F)cc([N+](=O)[O-])c3s2)CCN1CC1CCCCC1`, for which the MIC90 in series [1] was less than 0.016 µg/mL. For the same molecule, the remaining at 0.5 h, 1 µM in series [2] stood at 7.38%; in [3], 86.6%. Besides, the concentration for half-maximal inhibition (IC50) with Vero was greater than 64 µg/mL.
As to `O=C1CN(c2nc(=O)c3cc(C(F)(F)F)cc([N+](=O)[O-])c3o2)CCN1CC1CCCCC1`, the MIC90 in series [1] worked out at 6.28 µg/mL (≈ 13.8 µM). The IC50 in the series on Vero worked out at 25.4 µg/mL (≈ 55.9 µM).
Taken in the same sequence, the figures for `O=c1nc(NCc2ccc(F)cc2)oc2c([N+](=O)[O-])cc(C(F)(F)F)cc12` were 7.22 µg/mL (≈ 18.8 µM) and greater than 64 µg/mL.
Taken in the same sequence, the figures for `O=c1nc(NCc2ccccc2)oc2c([N+](=O)[O-])cc(C(F)(F)F)cc12` were 30.5 µg/mL (≈ 83.6 µM) and 25.4 µg/mL (≈ 69.4 µM).
`O=C1CN(c2cc(=O)c3cc(C(F)(F)F)cc([N+](=O)[O-])c3o2)CCN1CC1CCCCC1` gave an MIC90 in series [1] of 0.091 µg/mL (≈ 0.201 µM). In addition, the IC50 with Vero was 9.73 µg/mL (≈ 21.5 µM).
`CN(Cc1ccccc1)c1cc(=O)c2cc(C(F)(F)F)cc([N+](=O)[O-])c2s1`: the MIC90 in series [1] was less than 0.016 µg/mL. The remaining at 0.5 h, 1 µM in series [2] was 13%; in series [3] it was 11.6%. For the same molecule, the IC50 in the series with Vero is greater than 64 µg/mL.
`CN(Cc1ccc2c(c1)OCCO2)c1nc(=O)c2cc(C(F)(F)F)cc([N+](=O)[O-])c2o1` came in with an MIC90 in series [1] of less than 0.016 µg/mL. The IC50 in the series with Vero was 9.27 µg/mL (≈ 21.2 µM).
Take `CC1CN(c2nc(=O)c3cc(C(F)(F)F)cc([N+](=O)[O-])c3o2)CCN1Cc1ccccc1` (stereo unspecified): in [1], the MIC90 is less than 0.016 µg/mL. Besides, in the series with Vero, the IC50 amounted to 15.6 µg/mL (≈ 34.8 µM).
`O=c1cc(NCc2ccc3c(c2)OCCO3)sc2c([N+](=O)[O-])cc(C(F)(F)F)cc12` displayed an MIC90 in series [1] of 0.03 µg/mL (≈ 0.0684 µM). In addition, in the series on Vero, the IC50 was greater than 64 µg/mL.
The molecule `C[C@H]1COC2(CCN(c3nc(=O)c4cc(C(F)(F)F)cc([N+](=O)[O-])c4s3)CC2)O1` [BTZ-043] yielded an MIC90 in [1] of less than 0.016 µg/mL. Also, the IC50 in series [4] is 1030 nM; in the series with Vero, greater than 64 µg/mL.
As for `O=c1nc(N2CCN(CC3CCCCC3)CC2)sc2c([N+](=O)[O-])cc(C(F)(F)F)cc12` [MACOZINONE], in series [1], the MIC90 is less than 0.016 µg/mL. In addition, the values for the hepatocyte CLint at 1 µM in [5] and in [7] were 4.2 µL/min/1e6 cells and 14.5 µL/min/1e6 cells, respectively. Also, the IC50 is 19 µg/mL (≈ 41.6 µM) with HepG2, 200 nM in series [4] and greater than 64 µg/mL in the series on Vero. The remaining at 0.5 h, 1 µM amounted to 63.9% in series [2] and 58.7% in series [3]. Also, the half-life at 1 µM stood at 2.75 h in series [6] and 0.797 h in series [8]. Moreover, in [9], the selectivity ratio is greater than 1190.
In the case of `CO[C@H]1/C=C/O[C@@]2(C)Oc3c(C)c(O)c4c(O)c(c(/C=N/N5CCN(C)CC5)c(O)c4c3C2=O)NC(=O)/C(C)=C\C=C\[C@H](C)[C@H](O)[C@@H](C)[C@@H](O)[C@@H](C)[C@H](OC(C)=O)[C@@H]1C` [RIFAMPIN], the MIC90 in series [1] amounted to 0.096 µg/mL (≈ 0.117 µM).
